Assays:
[1] = system: L5178Y; experiment: Inhibitory activity against murine tumor cells (L5178Y/R); type: functional, Mus musculus
Method in brief: (§1)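 L5178Y murine leukemia cells, MTX-sensitive (S) and MTX-resistant (R), kept in log-phase growth at 37 °C in RPMI-1640 with 10% fetal calf serum and 1% penicillin-streptomycin. Doubling times were 11-12 h (S) and 15-18 h (R). Cells seeded at 4.0-6.0 × 10^4 cells/mL, duplicate wells, at least six concentrations, final DMSO <2%. Untreated and DMSO controls included; cells counted by Coulter counter.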

[2] = system: L5178Y; experiment: Inhibitory activity against murine tumor cells (L5178Y/S); type: functional, Mus musculus; method in brief: as §1
[3] = system: L5178Y; experiment: Inhibitory action against murine tumor cells (L5178Y/S); type: functional, Mus musculus; method in brief: as §1
[4] = system: L5178Y; experiment: Inhibitory action against murine tumor cells (L5178Y/R); type: functional, Mus musculus; method in brief: as §1
[5] = Partition coefficient (logP); type: physicochemical; details: octanol/water
Method in brief: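 Octanol/water partitioning. The protonated form was partitioned between octanol and 0.1 N HCl. The neutral form was partitioned between octanol and 0.1 N NaOH.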

SMILES	Log 1/C [1]	Log 1/C [2]	Log 1/C [3]	Log 1/C [4]	logP [5]
Nc1ncc(Cc2ccccc2)c(N)n1	3.88	5.24			
CS(=O)(=O)Oc1cccc(Cc2cnc(N)nc2N)c1			5.28	3.34	
Nc1ncc(Cc2cccc(Cl)c2)c(N)n1	3.85	5.39			
CCCCCCOc1cccc(Cc2cnc(N)nc2N)c1	5.16	5.3			
Nc1ncc(Cc2cc(CO)cc(CO)c2)c(N)n1	2.49	3.79			
COc1cccc(Cc2cnc(N)nc2N)c1	3.63	5.06			
Nc1ncc(Cc2ccc(Cl)cc2)c(N)n1	4.56	5.37			
Nc1ncc(Cc2cccc(I)c2)c(N)n1	4.36	5.86			
NC(=O)COc1cccc(Cc2cnc(N)nc2N)c1			4.91	3.14	
CN(C)c1ccc(Cc2cnc(N)nc2N)cc1	4.02	4.95			
COc1cc(Cc2cnc(N)nc2N)cc(OC)c1	3.83	5.47			
Cc1cccc(Cc2cnc(N)nc2N)c1	4.15	5.5			
CCCCOc1cccc(Cc2cnc(N)nc2N)c1	4.99	5.74			
CC1(C)N=C(N)N=C(N)N1c1ccc(CCCCc2ccc(S(=O)(=O)F)cc2Cl)c(Cl)c1					2.4
Nc1ncc(Cc2cccc(F)c2)c(N)n1	3.61	5.27			
Nc1ncc(Cc2cccc(CO)c2)c(N)n1	2.98	4.97			
CCCCCCCCOc1cccc(Cc2cnc(N)nc2N)c1	4.92	5.12			
Nc1ncc(Cc2ccc(F)cc2)c(N)n1	3.9	5.48			
Nc1ncc(Cc2ccc(Br)cc2)c(N)n1	3.98	5.38			
COCCOc1cccc(Cc2cnc(N)nc2N)c1	3.7	5.2			
Nc1ccc(Cc2cnc(N)nc2N)cc1	3.58	4.65			
COc1ccc(Cc2cnc(N)nc2N)cc1	3.52	5.1			

SMILES	Log 1/C [1]	Log 1/C [2]	Log 1/C [3]	Log 1/C [4]	logP [5]
CC(=O)Nc1ccc(Cc2cnc(N)nc2N)cc1[N+](=O)[O-]	3.2	5.11			
Nc1ncc(Cc2ccc(OC(F)(F)F)cc2)c(N)n1	4.46	5.24			
COc1ccc(Cc2cnc(N)nc2N)cc1C(F)(F)F	4.39	5.85			
Nc1ncc(Cc2cccc(Br)c2)c(N)n1	4.12	5.52			
CCCCCCCOc1ccc(Cc2cnc(N)nc2N)cc1	5.67	5.13			
Nc1ncc(Cc2cccc(O)c2)c(N)n1	3.09	4.89			
Nc1ncc(Cc2cccc(C(F)(F)F)c2)c(N)n1	4.37	5.63			
CCCCCCOc1ccc(Cc2cnc(N)nc2N)cc1	5.48	5.47			
COCCOc1c(OC)cc(Cc2cnc(N)nc2N)cc1OC [TETROXOPRIM]	3.16	4.2			
Cc1ccc(Cc2cnc(N)nc2N)cc1	4.21	5.26			
COCc1cccc(Cc2cnc(N)nc2N)c1	3.65	5.28			
COc1ccc(Cc2cnc(N)nc2N)cc1OC [DIAVERIDINE]	3.54	5.41			
Nc1ncc(Cc2ccc([N+](=O)[O-])cc2)c(N)n1	3.67	5.18			
Nc1ncc(Cc2cccc(OCc3ccccc3)c2)c(N)n1	4.7	5.91			
COCCOc1ccc(Cc2cnc(N)nc2N)cc1	3.08	4.77			
COCCOc1ccc(Cc2cnc(N)nc2N)cc1OCCOC	3.28	5.06			
CCCCOCc1cccc(Cc2cnc(N)nc2N)c1	3.93	5.74			
CCCCCCCOc1cccc(Cc2cnc(N)nc2N)c1	4.61	5.1			
CCCCOc1ccc(Cc2cnc(N)nc2N)cc1	4.83	5.37			
CC(=O)Nc1ccc(Cc2cnc(N)nc2N)cc1	3.23	5.12			
Nc1ncc(Cc2ccc(O)c(O)c2)c(N)n1	4.94	5.06			

Source: ChEMBL document CHEMBL1122051 (J Med Chem, 1982)
